Experiments:
Nitric oxide synthase 1 [1] = target: T1, Nitric oxide synthase 1 (Homo sapiens, UniProt P29475); assay: Inhibition of recombinant nNOS (unknown origin) assessed as conversion of L-[3H]-arginine to L-[3H]-citrulline at 1 mM after 30 mins
Procedure, shortened: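 Recombinant nNOS (21.05 nmol/min/mg) in 25 mM Tris-HCl pH 7.6 with DTT, H4-biopterin, FAD, inosine, BSA, CaCl2, L-arginine and 50 nM L-[3H]-arginine. Compound at 1 mM; 37 °C, 30 min. Stopped with cold HEPES/EGTA/L-citrulline pH 5.5, Dowex-50W (Na+) separation, [3H]-citrulline by scintillation. NADPH-omitted blank subtracted. Mean of three experiments in triplicate.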

[2] = target: Nitric oxide synthase, inducible (Homo sapiens) (UniProt P35228); assay: Inhibition of recombinant iNOS (unknown origin) assessed as conversion of L-[3H]-arginine to L-[3H]-citrulline at 1 mM after 30 mins
Sequence of Nitric oxide synthase, inducible (Homo sapiens) (P35228 whole entry): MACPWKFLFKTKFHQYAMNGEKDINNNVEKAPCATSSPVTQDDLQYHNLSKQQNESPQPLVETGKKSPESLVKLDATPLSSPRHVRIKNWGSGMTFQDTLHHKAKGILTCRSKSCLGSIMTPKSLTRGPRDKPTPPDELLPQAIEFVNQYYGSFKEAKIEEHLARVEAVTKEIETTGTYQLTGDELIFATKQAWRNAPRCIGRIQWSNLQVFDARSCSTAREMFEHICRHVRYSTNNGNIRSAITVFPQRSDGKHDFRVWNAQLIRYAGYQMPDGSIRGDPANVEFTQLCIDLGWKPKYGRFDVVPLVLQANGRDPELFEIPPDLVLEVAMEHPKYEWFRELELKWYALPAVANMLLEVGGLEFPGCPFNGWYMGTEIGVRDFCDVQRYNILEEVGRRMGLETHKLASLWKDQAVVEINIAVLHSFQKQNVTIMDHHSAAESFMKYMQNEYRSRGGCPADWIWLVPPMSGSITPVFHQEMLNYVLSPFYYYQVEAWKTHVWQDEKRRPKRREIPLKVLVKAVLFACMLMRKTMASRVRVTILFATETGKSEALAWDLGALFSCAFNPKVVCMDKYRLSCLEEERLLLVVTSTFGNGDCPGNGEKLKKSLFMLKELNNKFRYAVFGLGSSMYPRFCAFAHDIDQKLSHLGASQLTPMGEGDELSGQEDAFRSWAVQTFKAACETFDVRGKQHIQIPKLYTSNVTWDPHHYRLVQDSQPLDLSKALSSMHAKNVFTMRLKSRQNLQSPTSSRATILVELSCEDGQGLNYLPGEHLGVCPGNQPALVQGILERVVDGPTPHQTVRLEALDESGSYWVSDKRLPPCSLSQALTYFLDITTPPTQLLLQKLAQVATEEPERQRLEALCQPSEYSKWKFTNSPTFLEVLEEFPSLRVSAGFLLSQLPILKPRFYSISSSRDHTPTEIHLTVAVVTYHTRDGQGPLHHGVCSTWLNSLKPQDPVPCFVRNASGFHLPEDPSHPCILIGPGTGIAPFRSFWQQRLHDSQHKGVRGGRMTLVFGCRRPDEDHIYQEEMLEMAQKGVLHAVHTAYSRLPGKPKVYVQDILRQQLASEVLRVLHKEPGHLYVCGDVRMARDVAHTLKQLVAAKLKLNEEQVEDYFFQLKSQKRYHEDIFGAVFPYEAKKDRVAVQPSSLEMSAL
Procedure, shortened: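 Recombinant iNOS was tested with each compound at 1 mM. Activity is expressed relative to control and reported as % inhibition. Each value is the mean of three experiments, each run in triplicate.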

Nitric oxide synthase 1 [3] = target: T1, Nitric oxide synthase 1; assay: Inhibition of recombinant nNOS (unknown origin) assessed as conversion of L-[3H]-arginine to L-[3H]-citrulline after 30 mins
Procedure, shortened: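 Bredt–Snyder radiometric citrulline assay using recombinant nNOS in 25 mM Tris-HCl pH 7.6 with DTT, H4-biopterin, FAD, inosine, BSA, 0.1 mM CaCl2, L-arginine and 50 nM L-[3H]-arginine. Incubated at 37 °C for 30 min, then Dowex-50W separation and scintillation counting. Blank without NADPH subtracted. IC50 given in mM.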

T1 sequence (P29475 whole entry): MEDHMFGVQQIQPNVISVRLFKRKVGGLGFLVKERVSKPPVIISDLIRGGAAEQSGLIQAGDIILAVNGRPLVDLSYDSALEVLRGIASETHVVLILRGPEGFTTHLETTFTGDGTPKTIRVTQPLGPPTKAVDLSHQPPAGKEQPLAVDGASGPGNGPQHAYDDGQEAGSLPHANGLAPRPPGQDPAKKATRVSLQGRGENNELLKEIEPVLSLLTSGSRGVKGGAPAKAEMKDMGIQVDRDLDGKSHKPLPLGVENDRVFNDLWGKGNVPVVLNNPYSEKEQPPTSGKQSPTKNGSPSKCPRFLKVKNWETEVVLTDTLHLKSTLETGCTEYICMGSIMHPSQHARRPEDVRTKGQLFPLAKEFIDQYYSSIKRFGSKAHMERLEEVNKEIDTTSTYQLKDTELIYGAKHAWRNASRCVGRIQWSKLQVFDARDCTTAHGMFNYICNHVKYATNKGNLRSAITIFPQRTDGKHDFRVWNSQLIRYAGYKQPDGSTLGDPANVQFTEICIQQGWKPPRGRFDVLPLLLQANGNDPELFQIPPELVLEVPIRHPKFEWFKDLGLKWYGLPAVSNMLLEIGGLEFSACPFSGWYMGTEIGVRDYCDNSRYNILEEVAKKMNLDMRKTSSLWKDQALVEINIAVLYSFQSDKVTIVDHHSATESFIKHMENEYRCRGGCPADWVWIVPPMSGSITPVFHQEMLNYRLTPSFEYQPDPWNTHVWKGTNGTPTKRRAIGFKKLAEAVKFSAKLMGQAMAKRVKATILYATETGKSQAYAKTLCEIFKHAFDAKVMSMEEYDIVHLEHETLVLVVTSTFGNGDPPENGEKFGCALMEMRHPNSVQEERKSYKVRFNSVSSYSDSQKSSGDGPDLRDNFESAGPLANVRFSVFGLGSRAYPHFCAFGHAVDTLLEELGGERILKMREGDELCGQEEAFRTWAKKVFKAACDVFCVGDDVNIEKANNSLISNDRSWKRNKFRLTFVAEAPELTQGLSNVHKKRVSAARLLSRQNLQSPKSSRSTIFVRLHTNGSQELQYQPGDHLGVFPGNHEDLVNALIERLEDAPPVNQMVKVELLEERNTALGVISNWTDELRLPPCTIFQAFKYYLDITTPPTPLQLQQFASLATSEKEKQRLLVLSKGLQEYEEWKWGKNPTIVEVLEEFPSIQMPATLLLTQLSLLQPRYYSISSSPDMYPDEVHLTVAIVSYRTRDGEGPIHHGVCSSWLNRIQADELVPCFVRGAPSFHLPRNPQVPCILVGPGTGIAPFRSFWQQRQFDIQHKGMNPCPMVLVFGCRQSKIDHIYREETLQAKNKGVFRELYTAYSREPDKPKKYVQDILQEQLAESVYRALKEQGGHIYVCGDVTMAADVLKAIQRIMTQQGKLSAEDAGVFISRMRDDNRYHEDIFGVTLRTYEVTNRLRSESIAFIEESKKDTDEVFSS

CCCC(=O)N1CCC(c2cc(Cl)ccc2N)=N1
inhibition (Nitric oxide synthase 1 [1]): 34.4%
inhibition [2]: 0.29%

Nc1ccccc1C1=NN(C(=O)CCc2ccccc2)CC1
inhibition (Nitric oxide synthase 1 [1]): 7.36%
inhibition [2]: 5.64%

COc1cc(N)c(C2=NN(C(=O)Cc3ccccc3)CC2)cc1OC
inhibition (Nitric oxide synthase 1 [1]): 35.1%
inhibition [2]: 21%

Nc1ccc(Cl)cc1C1=NN(C(=O)Cc2ccccc2)CC1
inhibition (Nitric oxide synthase 1 [1]): 18.2%
inhibition [2]: 34.6%

CCCC(=O)N1CCC(c2cc(OC)ccc2N)=N1
inhibition (Nitric oxide synthase 1 [1]): 34.7%
inhibition [2]: 13.1%

COc1cc(N)c(C2=NN(C(=O)C3CC3)CC2)cc1OC
inhibition (Nitric oxide synthase 1 [1]): 19.6%
inhibition [2]: 25.2%

Nc1cc(Cl)c(Cl)cc1C1=NN(C(=O)c2ccccc2)CC1
inhibition (Nitric oxide synthase 1 [1]): 0.62%
inhibition [2]: 36.1%

CCC(=O)N1CCC(c2ccccc2N)=N1
inhibition (Nitric oxide synthase 1 [1]): 36.5%
inhibition [2]: 6.88%

Nc1ccc(Cl)cc1C1=NN(C(=O)CCc2ccccc2)CC1
inhibition (Nitric oxide synthase 1 [1]): 32.4%
inhibition [2]: 31.4%

CCCC(=O)N1CCC(c2ccccc2N)=N1
inhibition (Nitric oxide synthase 1 [1]): 52.4%

COc1ccc(N)c(C2=NN(C(=O)C3CCC3)CC2)c1
inhibition (Nitric oxide synthase 1 [1]): 38.3%
inhibition [2]: 1.91%

CCC(=O)N1CCC(c2cc(OC)ccc2N)=N1
inhibition (Nitric oxide synthase 1 [1]): 53.3%
inhibition [2]: 20.4%

CC(=O)N1CCC(c2cc(Cl)ccc2N)=N1
inhibition (Nitric oxide synthase 1 [1]): 47.6%
inhibition [2]: 1.03%

CCC(=O)N1CCC(c2cc(Cl)ccc2N)=N1
inhibition (Nitric oxide synthase 1 [1]): 46.1%
inhibition [2]: 13.7%

COc1cc(N)c(C2=NN(C(=O)CCc3ccccc3)CC2)cc1OC
inhibition (Nitric oxide synthase 1 [1]): 55.3%
inhibition [2]: 23.7%
IC50 (Nitric oxide synthase 1 [3]): 880 µM

COc1ccc(N)c(C2=NN(C(=O)C3CCCC3)CC2)c1
inhibition (Nitric oxide synthase 1 [1]): 49.9%
inhibition [2]: 1.85%

Nc1ccccc1C1=NN(C(=O)Cc2ccccc2)CC1
inhibition (Nitric oxide synthase 1 [1]): 2.68%
inhibition [2]: 2.31%

COc1cc(N)c(C2=NN(C(=O)c3ccccc3)CC2)cc1OC
inhibition (Nitric oxide synthase 1 [1]): 25.1%
inhibition [2]: 28.9%

COc1ccc(N)c(C2=NN(C(=O)CCc3ccccc3)CC2)c1
inhibition (Nitric oxide synthase 1 [1]): 25.9%
inhibition [2]: 21.2%

Nc1ccc(Cl)cc1C1=NN(C(=O)C2CC2)CC1
inhibition (Nitric oxide synthase 1 [1]): 70.2%
inhibition [2]: 18.9%

Nc1ccc(Cl)cc1C1=NN(C(=O)c2ccccc2)CC1
inhibition (Nitric oxide synthase 1 [1]): 61.1%
inhibition [2]: 17%

Nc1cc(Cl)c(Cl)cc1C1=NN(C(=O)CCc2ccccc2)CC1
inhibition (Nitric oxide synthase 1 [1]): 2.97%
inhibition [2]: 50.2%

COc1cc(N)c(C2=NN(C(=O)Cc3ccccc3)CC2)c(OC)c1OC
inhibition (Nitric oxide synthase 1 [1]): 48.4%
inhibition [2]: 23.4%

Nc1cc(Cl)c(Cl)cc1C1=NN(C(=O)C2CC2)CC1
inhibition (Nitric oxide synthase 1 [1]): 50.5%
inhibition [2]: 15.5%

COc1ccc(N)c(C2=NN(C(=O)C3CCCCC3)CC2)c1
inhibition (Nitric oxide synthase 1 [1]): 62.2%
inhibition [2]: 13.2%

COc1ccc(N)c(C2=NN(C(=O)Cc3ccccc3)CC2)c1
inhibition (Nitric oxide synthase 1 [1]): 0.03%
inhibition [2]: 15%

COc1cc(N)c(C2=NN(C(=O)c3ccccc3)CC2)c(OC)c1OC
inhibition (Nitric oxide synthase 1 [1]): 62.9%
inhibition [2]: 8.14%
IC50 (Nitric oxide synthase 1 [3]): 530 µM

COc1ccc(N)c(C2=NN(C(=O)c3ccccc3)CC2)c1
inhibition (Nitric oxide synthase 1 [1]): 58.9%
inhibition [2]: 12.2%

COc1cc(N)c(C2=NN(C(=O)C3CC3)CC2)c(OC)c1OC
inhibition (Nitric oxide synthase 1 [1]): 0.05%
inhibition [2]: 30.1%

COc1ccc(N)c(C2=NN(C(C)=O)CC2)c1
inhibition (Nitric oxide synthase 1 [1]): 38%
inhibition [2]: 20.4%

CC(=O)N1CCC(c2ccccc2N)=N1
inhibition (Nitric oxide synthase 1 [1]): 33.7%
inhibition [2]: 7.73%

Nc1cc(Cl)c(Cl)cc1C1=NN(C(=O)Cc2ccccc2)CC1
inhibition (Nitric oxide synthase 1 [1]): 21.6%
inhibition [2]: 49.2%

Nc1ccccc1C1=NN(C(=O)C2CC2)CC1
inhibition (Nitric oxide synthase 1 [1]): 38.8%
inhibition [2]: 14.8%

COc1cc(N)c(C2=NN(C(=O)CCc3ccccc3)CC2)c(OC)c1OC
inhibition (Nitric oxide synthase 1 [1]): 82.5%
inhibition [2]: 18.3%
IC50 (Nitric oxide synthase 1 [3]): 400 µM

CCCCC(=O)N1CCC(c2cc(OC)ccc2N)=N1
inhibition (Nitric oxide synthase 1 [1]): 49.8%
inhibition [2]: 0.18%

COc1ccc(N)c(C2=NN(C(=O)C3CC3)CC2)c1
inhibition (Nitric oxide synthase 1 [1]): 62.2%
inhibition [2]: 19.9%

Nc1ccccc1C1=NN(C(=O)c2ccccc2)CC1
inhibition (Nitric oxide synthase 1 [1]): 57%
inhibition [2]: 8.7%

From ChEMBL document CHEMBL2396629, “Synthesis and biological evaluation of 4,5-dihydro-1H-pyrazole derivatives as potential nNOS/iNOS selective inhibitors. Part 2: Influence of diverse substituents in both the phenyl moiety and the acyl group” (Bioorg Med Chem, 2013)
